Measured values: ChEMBL document CHEMBL4513216, “Probing the Open Global Health Chemical Diversity Library for Multistage-Active Starting Points for Next-Generation Antimalarials” (ACS Infect Dis, 2020)

Test: Toxicity liver stage against HepG2, at 10uM
Type: cell-based
Design: test concentration 10 uM, cell line HepG2-A16-CD81EGFP
Settings: human, HepG2-A16-CD81EGFP cells; read-out: INHIBITION
Method in brief: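 Uninfected HepG2-A16-CD81EGFP cells, 3 × 10^3 per well, 1536-well, plated on prespotted compound at 10 μM final, parasite-free screening media added to match infected plates; puromycin 10 μM positive, DMSO 0.5% negative; run in parallel with 48 h PbLuc assay at 37 °C, 5% CO2; viability by CellTiter-Glo luminescence, normalized to controls.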

Point of comparison: `Cc1ncc(CN(C)c2nc3c(cnn3C(C)(C)C)c(=O)[nH]2)s1`, cytotoxicity at 10 µM -19.2%. Against it:
- O=C(NCc1ccco1)[C@@H]1CCO[C@@H]2CCN(c3ncccn3)C[C@H]21 — lower, -77.6%
- CC(C)N1CCN(C(=O)C(C)n2cncn2)CC1 (stereo not given) — higher, 0.724%
- COC(=O)CCC(=O)N1CCC2(CN(Cc3cccc(F)c3)C2)C1 — higher, 4.6%
- Cc1cc(C)c(CNc2cnc3ccccc3n2)c(=O)[nH]1 — higher, 41.8%
- CCc1ccc(CN2CCC3(CCCN(C(=O)N(C)C)C3)C2)o1 (stereo not given) — higher, 7.07%
- CN(c1cccnc1N1CCCC1)S(=O)(=O)c1cccs1 — higher, 20.4%
- CCCNC(=O)CCNC(=O)c1ccccc1N1CCOCC1 — higher, 0.321%
- CCN1CCOC(CNCc2ccc(C)s2)C1 (stereo not given) — higher, 2.35%
- Cn1nc(C(=O)NCc2cccs2)c2c1CCS(=O)(=O)C2 — higher, -0.328%
- CC(C)NC(=O)N1CCC2(CC(=O)N(c3cccc(F)c3)C2)C1 (stereo not given) — higher, 3.46%
- Cc1ccc(NC(=O)c2cnc(N3CCN(C)CC3)nc2C)cc1C — higher, -7.8%
- CN(C)C(=O)[C@]12CCCN(CC3CC3)C[C@H]1CN(c1ccccn1)C2 — higher, 3.68%
- COCCCC1(CO)CCCN(C(=O)c2cnc3c(c2)CCCC3)C1 (stereo not given) — lower, -50.2%
- CCN(Cc1noc(CC(C)C)n1)Cc1ccccc1C — lower, -50.8%
- COC(=O)N1C[C@@H]2CC[C@H]1CN(Cc1cscn1)C2 — higher, -9.25%
- CC1CC(=O)c2cc(C(=O)N3CCOCC3)c(=O)[nH]c2C1 (stereo not given) — higher, -3.06%
- CCS(=O)(=O)N1CC[C@@H]2[C@H](COCC3CC3)CN(C)C(=O)[C@@H]2CC1 — higher, -4.79%
- O=C(NCC1CC1)c1n[nH]c2c1CNCC2 — higher, 4.14%
- O=C(NC1CCN(c2ncccn2)CC1)c1sccc1C1CC1 — higher, -5.75%
- C=C(C)COc1ccccc1CN1CCC(C(=O)NCC)C1 (stereo not given) — higher, 11.6%
- CC1(C(=O)N2CCOCC2)CN(Cc2c[nH]cn2)CCO1 (stereo not given) — higher, -4.61%
- COc1ccc(CN(CC2CCCO2)C(=O)CN2CCCCC2=O)cc1 (stereo not given) — higher, -0.645%
- CC(C)c1nnc2n1CCN(c1nn3cc(C(C)(C)C)nc3s1)C2 — higher, 7.44%
- O=C(CCc1cn[nH]c1)N1C[C@@H](CN2CCOCC2)C[C@H](CO)C1 — higher, 3.13%
- Cc1ccc(N(CCC#N)C(=O)CN2CCCC2c2cccs2)cc1 (stereo not given) — higher, -3.75%
- N#Cc1cccc(C(=O)N2CCN(c3ncccn3)CC2)c1 — higher, -0.0581%
- Cc1ccc(C(=O)N2Cc3c(CN4CCCCC4)nn(C)c3C2)o1 — higher, -1.94%
- CC(C)CN1CCN(Cc2nc3c(s2)CCCC3)[C@H]2CS(=O)(=O)C[C@H]21 — higher, 8.19%
- COCc1cccc(CNC(=O)CN2CCCC2c2noc(C)n2)c1 (stereo not given) — higher, 0.762%
- CCc1nc(CN(C)C2CCN(CCNS(=O)(=O)CC)C2)no1 (stereo not given) — higher, -2.14%
- O=C(NCCn1ccnc1)C1COCC(=O)N1Cc1ccccc1 (stereo not given) — higher, 8.19%
- CCN1CC2(CCN(CC3CCCO3)CC2)OC1=O (stereo not given) — higher, -4.78%
- NC(=O)CN1CC[C@@]2(O)CCCC[C@H]2[C@@H]1c1ccc2c(c1)OCO2 — higher, 3.26%
- CC(SCCC(=O)NC(N)=O)c1c(F)cccc1F (stereo not given) — higher, 6.93%
- Cc1ccc(C)c(CNC(=O)NC(C)(C(=O)O)c2ccco2)c1 (stereo not given) — higher, -10.8%
- CCS(=O)(=O)N1CCc2ncnc(OC)c2CC1 — higher, 6.93%
- Cc1ccnc(NCCNC(=O)C2CC3(CCNCC3)CN2C)c1 (stereo not given) — higher, 2.69%
- CC(=O)N1CCC(c2ccnc(Nc3cnccn3)n2)C1 (stereo not given) — higher, -0.182%
- CC(C)Cc1noc(CN2CCCN(C(=O)c3cccc(Cl)c3)CC2)n1 — higher, -2.34%
- CCOc1cccc(NC(=O)Cc2cccc(O)c2)n1 — higher, -0.116%
- COC(=O)c1ccc(NC(=O)CNCc2ccco2)cc1 — higher, -12%
- O=C(c1ccncc1)N1CCCN(Cc2nnc(C3CC3)o2)CC1 — higher, 1.91%
- CC(C)c1cc2c(O)nc(CSCC(=O)NCc3ccncc3)nc2s1 — higher, -6.18%
- CCc1cnc(CN2C(=O)CC3(CCSC3)C2=O)o1 (stereo not given) — higher, -9.36%
- Cc1ccc(C2CCCCCN2CCCS(C)(=O)=O)o1 (stereo not given) — higher, -4.3%
- Cc1ccc(CNC(=O)Nc2nnc(C3CC3)s2)n1C — higher, -1.61%
- CCOc1ccccc1-c1noc(CN(C)Cc2cnn(C)c2)n1 — higher, -6.98%
- C/C=C(\C)CN1C[C@H](NC(=O)c2cc[nH]c2C)[C@@H](C2CC2)C1 — higher, 4.96%
- Cc1occc1C(=O)N1C[C@@H]2CCCO[C@@H]2[C@H](N(C)Cc2ccco2)C1 — higher, 6.67%
- O=C1NCC[C@]12CN(Cc1ccoc1)C[C@H]2c1ccccc1 — higher, 4.55%
- Cc1cccc(CN2CCCC3(CCN(c4cccnc4)C3=O)C2)n1 (stereo not given) — higher, -1.34%
- CCc1cc(C(=O)N2CCC3(CCCN(CC4CC4)C3=O)C2)cs1 (stereo not given) — lower, -164%
- COCCCNC(=O)NCc1cccn1Cc1ccccc1C — higher, 2.88%
- CCc1c(C(=O)Nc2ccc(F)c(C(=O)NC)c2)cnn1CC(C)C — higher, 14.7%
